Assay results as given in PMC5515376 (Nature, 2016).
Entries after “also recorded” stand apart in the source; their conditions may differ. Read-outs that look alike come from different tables or passages of the source.

Legend:
P. falciparum Dd2 = experiment: In vitro P. falciparum blood-stage growth inhibition assay; assay type: cell-based, Plasmodium falciparum
recombinant human DHODH = recombinant human DHODH (Homo sapiens, UniProt Q02127); experiment: Human DHODH biochemical assay
Summary of the method: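 Recombinant human DHODH at 13 nM was tested against a 20-point inhibitor dilution series. Reactions contained 1 mM L-dihydroorotate (excess), 100 µM dodecylubiquinone as electron acceptor and 60 µM 2,6-dichloroindophenol as indicator, in 50 mM Tris-HCl pH 8.0, 150 mM KCl and 0.1% Triton X-100. Reactions ran 20 min at 25 °C and were read at OD600.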

[1] = tested on: P. berghei (ANKA) liver stage; experiment: In vitro P. berghei liver-stage assay; assay type: cell-based, Plasmodium berghei; conditions: read-out: EC50, liver stages; in vitro
Summary of the method: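 HepG2 cells (~17,500 per well, in duplicate) were cultured 18–24 h, then the medium was exchanged and compound added. After 1 h, 4,000 P. berghei ANKA GFP–luc sporozoites per well were added, freshly dissected from A. stephensi mosquitoes. Plates were spun 10 min at 1,000 r.p.m. and incubated 48 h at 37 °C. Parasite load was read by Bright-Glo luminescence.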

TM90C6B strain = experiment: Growth inhibition, TM90C6B strain; assay type: cell-based, Plasmodium falciparum; conditions: TM90C6B strain (atovaquone resistant)
[2] = tested on: PfscDHODH (P. falciparum line expressing S. cerevisiae DHODH); experiment: Growth inhibition, PfscDHODH transgenic line; assay type: cell-based, Plasmodium falciparum; conditions: relative to Dd2
Summary of the method: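 Asexual blood-stage parasites were cultured to 3–8% parasitaemia, counted on Giemsa smears, and diluted in medium to 2.0% parasitaemia and 2.0% haematocrit. This suspension was added to compound dispensed from DMSO, giving a final 1% parasitaemia and 1% haematocrit, with mefloquine as control. Plates were incubated for 72 h at 37 °C. Growth was read by SYBR Green I fluorescence in Tris/EDTA/saponin/Triton X-100 lysis buffer.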

[3] = tested on: P. falciparum CYTb^G33V strain; experiment: Growth inhibition, P. falciparum CYTb^G33V mutant strain; assay type: cell-based, Plasmodium falciparum
[4] = tested on: P. berghei (ANKA GFP-luc) blood-stage parasites; experiment: In vivo P. berghei blood-stage assay; parameters: species or system Plasmodium berghei; conditions: CD-1 mice; single 100 mg kg^−1 dose; parasites re-emerge very quickly
[5] = tested on: parasite cytosolic Na^+ concentration; experiment: Parasite cytosolic Na+ concentration measurement; assay type: cell-based, Plasmodium falciparum; conditions: after treatment
[6] = read-out: PfDd2 EC50, asexual blood-stage parasites (Dd2), SAR table

recombinant human DHODH, sequence (Q02127 whole entry): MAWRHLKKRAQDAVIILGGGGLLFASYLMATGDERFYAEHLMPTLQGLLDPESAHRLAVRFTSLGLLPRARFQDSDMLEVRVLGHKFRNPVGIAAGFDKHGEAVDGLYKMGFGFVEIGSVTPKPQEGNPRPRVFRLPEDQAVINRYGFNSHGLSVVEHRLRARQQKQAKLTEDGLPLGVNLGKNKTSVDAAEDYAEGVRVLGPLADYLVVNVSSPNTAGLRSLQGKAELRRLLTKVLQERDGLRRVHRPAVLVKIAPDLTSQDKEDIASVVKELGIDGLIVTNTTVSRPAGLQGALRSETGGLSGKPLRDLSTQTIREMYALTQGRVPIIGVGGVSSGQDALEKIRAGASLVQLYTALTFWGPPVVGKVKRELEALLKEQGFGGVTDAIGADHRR

Structure (SMILES): COc1ccc(NC(=O)N2CCCCN3[C@H](CO)[C@H](c4ccc(C#CC5CC5)cc4)[C@@H]3C2)cc1 [BRD5774]
- EC50 (P. falciparum Dd2; [6]): 12200 nM

Structure (SMILES): COc1ccc(NC(=O)N2CCCCN3[C@H](CN4CCN(C)CC4)[C@H](c4ccc(C#Cc5ccccc5)cc4)[C@@H]3C2)cc1 [BRD6479]
- EC50 (P. falciparum Dd2; [6]): 158 nM

Structure (SMILES): CCCNC(=O)N1[C@H](C#N)[C@H](c2ccc(C#Cc3cccc(F)c3)cc2)[C@H]1CO [BRD7539]
- Inhibition of human DHODH orthologue (recombinant human DHODH): no inhibition
- EC50 [1]: 15 nM
- Change in potency (TM90C6B strain): unaffected
- EC50 (P. falciparum Dd2; read-out: EC50, asexual blood stages, in vitro): 10 nM
- Potency against PfscDHODH [2]: markedly reduced potency; also recorded: selectively reduced potency
- Change in potency [3]: unaffected

Structure (SMILES): COc1ccc(NC(=O)N2CCCCN3[C@H](CN4CCC4)[C@H](c4ccc(C#Cc5ccccc5)cc4)[C@@H]3C2)cc1 [BRD8493]
- EC50 (P. falciparum Dd2; [6]): 116 nM

Structure (SMILES): COc1ccc(NC(=O)N2CCCN3[C@H](CO)[C@H](c4ccc(C#Cc5ccccc5)cc4)[C@@H]3C2)cc1 [BRD9599]
- EC50 (P. falciparum Dd2; [6]): 850 nM

Structure (SMILES): C[C@H]1[C@H](OC(=O)CCC(=O)O)O[C@@H]2O[C@@]3(C)CC[C@H]4[C@H](C)CC[C@@H]1[C@@]24OO3 [artesunate, reference compound]
- Effect on parasites [4]: rapid suppression of parasites
- Parasite cytosolic Na^+ concentration [5]: constant

Structure (SMILES): O=C1C(O)=C([C@H]2CC[C@H](c3ccc(Cl)cc3)CC2)C(=O)c2ccccc21 [atovaquone, reference compound]
- EC90 (P. falciparum Dd2; Plasmodium falciparum, DD2): 2 nM

Structure (SMILES): OC(c1cc(C(F)(F)F)nc2c(C(F)(F)F)cccc12)C1CCCCN1 (centres unmarked) [mefloquine]
- Parasite cytosolic Na^+ concentration [5]: constant
